pIC50: −log10 of the molar value. Activity calls are given as the source filed them. The calls are words filed in the database; no cut-off is given here.

In assay [1] the test system is PANC-1. In words: Ratio of curcumin IC50 to compound IC50 for human PANC1 cells. The format is functional. An outline of the steps: (§1)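 Curcumin served as positive control in each incubation, with its growth-inhibition data averaged across experiments.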
The subject of assay [2] is PC-3. Put plainly: Inhibition of Akt phosphorylation in human PC3 cells at 0.5 uM after 24 hrs by Western blotting relative to beta-actin. The format is cell-based. Summed up:
(§2)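 PC-3 cells were seeded at 1 × 10⁵ cells/ml in 100 mm dishes, grown 24 h, then treated 24 h. Cells were lysed in Tris-HCl pH 7.4 buffer containing NaF, pyrophosphate, orthovanadate and Triton X-100, and lysates cleared at 12,000×g. Blots on PVDF were probed with anti-phospho-Akt or anti-phospho-Erk1/2, detected by ECL, quantified by optical density and normalized to β-actin.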
In general terms: In western blotting, separated proteins are transferred to a membrane and probed.

For assay [3], the system named is HT-29. Put plainly: Cytotoxicity against human HT-29 cells after 72 hrs by MTT assay. The format is functional, cell-based. Conditions: HT-29, 72 h. An outline of the steps: (§3)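 Seeded at 0.2 × 10⁵ cells/ml, grown 24 h, then exposed 72 h to a range of concentrations (upper limit 30). MTT read-out: formazan dissolved in DMSO, absorbance at 540 nm, growth expressed as percent of DMSO-treated cells.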
A general note: Formazan colour is commonly taken as a measure of viable cells.

For assay [4], the system named is PC-3. In words: Ratio of curcumin IC50 to compound IC50 for human PC3 cells. The format is functional. Summed up:
as §1

Assay [5] deals with Mitogen-activated protein kinase; ERK1/ERK2 (Homo sapiens) (UniProt P27361+P28482). Put plainly: Inhibition of ERK1/2 phosphorylation in human PC3 cells at 0.5 uM after 24 hrs by Western blotting relative to beta-actin. Type of assay: cell-based. Conditions: PC-3. Summed up: as §2
Mitogen-activated protein kinase; ERK1/ERK2 (Homo sapiens), sequence (P27361 whole entry, looked up): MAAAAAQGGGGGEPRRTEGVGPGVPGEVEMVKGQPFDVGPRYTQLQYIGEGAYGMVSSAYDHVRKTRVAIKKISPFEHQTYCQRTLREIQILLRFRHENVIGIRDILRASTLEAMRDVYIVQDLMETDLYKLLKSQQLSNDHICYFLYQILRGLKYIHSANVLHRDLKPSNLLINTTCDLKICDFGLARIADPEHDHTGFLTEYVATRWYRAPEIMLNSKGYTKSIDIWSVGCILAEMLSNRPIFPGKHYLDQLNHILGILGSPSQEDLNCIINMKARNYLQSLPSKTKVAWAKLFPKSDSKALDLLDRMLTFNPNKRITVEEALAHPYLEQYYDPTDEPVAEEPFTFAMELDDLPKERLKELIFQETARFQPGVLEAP
Mitogen-activated protein kinase; ERK1/ERK2 (Homo sapiens), sequence (P28482 whole entry, looked up): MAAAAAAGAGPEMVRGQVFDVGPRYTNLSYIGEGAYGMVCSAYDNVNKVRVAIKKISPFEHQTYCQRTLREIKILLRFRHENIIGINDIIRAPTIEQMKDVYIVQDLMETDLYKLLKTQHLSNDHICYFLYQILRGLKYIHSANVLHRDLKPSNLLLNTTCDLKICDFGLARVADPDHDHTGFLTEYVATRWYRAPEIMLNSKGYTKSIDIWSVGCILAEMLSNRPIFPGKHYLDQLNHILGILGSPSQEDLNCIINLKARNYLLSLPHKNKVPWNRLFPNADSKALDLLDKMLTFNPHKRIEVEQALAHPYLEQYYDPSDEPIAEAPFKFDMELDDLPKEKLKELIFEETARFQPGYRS
The test system of assay [6] is PC-3. In words: Cytotoxicity against human PC3 cells after 72 hrs by MTT assay. The conditions noted are these: PC-3, 72 h. Type of assay: functional, cell-based. Summed up:
as §3

The subject of assay [7] is PANC-1. In words: Cytotoxicity against human PANC1 cells after 72 hrs by MTT assay. Type of assay: functional, cell-based. Conditions: PANC-1, 72 h. An outline of the steps: as §3
Assay [8] concerns HT-29. Put plainly: Ratio of curcumin IC50 to compound IC50 for human HT-29 cells. The format is functional. Summed up: as §1
Assay [9] deals with PC-3. Put plainly: Induction of apoptosis in human PC3 cells at <1 uM after 96 hrs by morphology analysis. Type of assay: functional, cell-based.

For orientation: pIC50 means −log10 of the IC50, conventionally taken in molar units. A high value points to a low IC50. Consider `COc1cc(/C=C2\COC/C(=C\c3cc(OC)c(OC)c(OC)c3)C2=O)cc(OC)c1OC`, for which the “Ratio IC50” value is 46 with PANC-1 [1], 72 with PC-3 [4] and 117 with HT-29 [8]. Further, the inhibition result (in the assay on PC-3 [2]; in assay [5]) was “Active” each time. Also, the values for the negative logarithm of the IC50 (pIC50) in the assay with HT-29 [3], with PC-3 [6] and in the assay with PANC-1 [7] were 6.80, 6.57 and 6.28, respectively. Further, in the assay with PC-3 [9], the result was Active.
On to `O=C1/C(=C/c2cccnc2)CSC/C1=C\c1cccnc1`, for which the Ratio IC50 in the assay on PANC-1 [1] is 45; in the assay with PC-3 [4], 21; in the assay with HT-29 [8], 27. Besides, the inhibition entry with PC-3 [2] is “inactive”. For the same compound, the pIC50 in the assay on HT-29 [3] was 6.10; with PC-3 [6], 6.02; in the assay on PANC-1 [7], 6.29. Also, in [5], the inhibition entry was “Active”. In addition, the outcome with PC-3 [9] was Active.
Take `O=C1/C(=C/c2ccccn2)CSC/C1=C\c1ccccn1`: the “Ratio IC50” value in the assay on PANC-1 [1], with PC-3 [4] and in the assay with HT-29 [8] was 21 each time. Also, the inhibition result with PC-3 [2] is “inactive”. For the same compound, the pIC50 is 6.12 in the assay on HT-29 [3], 6.28 in the assay with PC-3 [6] and 6.15 with PANC-1 [7]. For the same compound, in assay [5], the inhibition result was “Active”. In the assay with PC-3 [9], the outcome was Active.
For the compound `COc1cc(/C=C/C(=O)CC(=O)/C=C/c2ccc(O)c(OC)c2)ccc1O` [CURCUMIN], the inhibition entry (in the assay on PC-3 [2]; in assay [5]) was “inactive” in each case. The pIC50 in the assay with HT-29 [3] was 4.73; in the assay on PC-3 [6], 4.71; in the assay on PANC-1 [7], 4.63. The result in the assay on PC-3 [9] was inactive.
As to `COc1cc(C=C2CSCC(=Cc3cc(OC)c(OC)c(OC)c3)C2=O)cc(OC)c1OC`, the figures for the “Ratio IC50” value in the assay on PANC-1 [1], in the assay on PC-3 [4] and in the assay with HT-29 [8] were 34, 69 and 72, respectively. Besides, the inhibition entry in the assay with PC-3 [2] is “inactive”. Besides, the pIC50 with HT-29 [3] is 6.59; in the assay with PC-3 [6] it was 6.55; with PANC-1 [7] it was 6.15. In addition, in assay [5], the inhibition result was “Active”. Moreover, the outcome in the assay on PC-3 [9] was Active.

Source of the values: ChEMBL document CHEMBL2034978, “Synthesis and evaluation of curcumin-related compounds for anticancer activity” (Eur J Med Chem, 2012).
